Bioassay records deposited in PubChem BioAssay by several laboratories.
Rows were chosen to be rich in hits. Some 3.1% of all compounds tested hit in one or more screens of this group.
rCAG RNA binder: binders of r(CAG) RNA repeats, primary screen, biochemical, fluorescence; r(CAG) RNA repeat, TO-PRO-1 dye displacement fluorescence; inhibition, % at 3 µM; hit rate 1.3% among 370,000; AID 651821, 2012;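 active = inhibition above the plate cutoff, the mean of all test compounds on that plate plus 3 SD, cut at about 35% in these data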;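 note: 0% = DMSO alone and 100% = 100 µM mitoxantrone as full dye displacement; higher means more dye released from RNA so lower well fluorescence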
LEDGF integ inh: blockers of LEDGF/p75-dependent integrase strand transfer – biochemical, TR-FRET, high throughput, primary screen. inhibition, % at 3.7 µM. AID 743269, 2014. hit rate 0.64% among 370,000. TR-FRET IN-LEDGF/p75 DNA integration, Eu/Cy5. HIV-1 integrase (with human LEDGF/p75);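 active = inhibition above the screen-wide mean plus 3 SD, cut at about 13% in these data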;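 note: signal is the Cy5 over europium emission ratio at 671 and 618 nm; 0% = plate median of compound wells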
ATG4B inhibitor: ATG4B protease inhibitors, primary screen, biochemical, fluorescence, uHTS; ATG4B cleavage of LC3-PLA2, NBD-HPC fluorescence, 1 h; inhibition, % at 8.33 µM; Cysteine protease ATG4B (Homo sapiens), Q9Y4P1; AID 504462, 2011; hit rate 0.51% among 340,000; in the data active = inhibition above about 40%
UHRF1 binding: UHRF1 methylated DNA binding inhibitors, primary screen, counter-screen for MBD2 inhibitor project, biochemical, TR-FRET, human UHRF1, single concentration; hit rate 0.75% among 370,000; UHRF1 binding to methylated oligo; E3 ubiquitin-protein ligase UHRF1 (Homo sapiens), Q96T88; inhibition, % at 4.4 µM; in the data active = inhibition above about 21%;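 note: UHRF1 SRA domain binding a hemimethylated CpG hairpin DNA probe; 0% = median of test compound wells and 100% = reference inhibitor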
CSN deneddyl inh: inhibitors of CSN-mediated cullin deneddylation, primary screen, biochemical, fluorescence polarization, uHTS | Purified CSN, SCF-Nedd8-OG deneddylation | inhibition, % at 12.5 µM | COP9 signalosome complex subunit 5 (Homo sapiens), Q92905 | hit rate 0.38% among 360,000 | AID 651999, 2013;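 active = pattern-corrected inhibition above about 35%, with an unprinted fluorescence ratio check between 0.5 and 1.5, limit read from the data, passing the limit was not always enough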;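 note: 0% = enzyme with substrate and 100% = substrate without enzyme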
Target sequence (Q92905 whole entry, looked up, one chain of several): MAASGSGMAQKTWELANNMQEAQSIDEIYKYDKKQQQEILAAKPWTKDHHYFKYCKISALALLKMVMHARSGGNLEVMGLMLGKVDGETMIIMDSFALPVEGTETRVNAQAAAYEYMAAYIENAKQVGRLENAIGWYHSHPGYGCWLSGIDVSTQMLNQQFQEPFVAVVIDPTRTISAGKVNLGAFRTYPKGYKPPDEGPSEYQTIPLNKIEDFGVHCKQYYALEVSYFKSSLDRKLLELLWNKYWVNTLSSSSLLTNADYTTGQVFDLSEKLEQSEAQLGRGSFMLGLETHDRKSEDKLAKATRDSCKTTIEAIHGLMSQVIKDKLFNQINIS
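Assay system: HEK293T-derived human Csn5 enzyme; quantity: 0.24 nM enzyme; medium: Tris/NaCl/DTT buffer, pH 7.5; also added: substrate SCFSkp2-Nedd8OG, 10 nM; doses: 12.5 µM compound; schedule: 90 min reaction at room temperature; signal: FP; read-out: % inhibition of substrate cleavage by Csn5; benchmarks: substrate-only high control, full reaction low control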
MBD2 DNA inh: inhibitors of MBD2 binding to methylated DNA, primary screen, biochemical, TR-FRET, DNA-binding domain, human; Methyl-CpG-binding domain protein 2 (Homo sapiens), Q9UBB5; MBD2 binding to methylated oligonucleotide; inhibition, % at 4.4 µM; hit rate 0.31% among 370,000; in the data active = inhibition above about 13%
An asterisk follows results filed as active; . = no result shown; ! = not active in a repeat.

SMILES	rCAG RNA binder	LEDGF integ inh	ATG4B inhibitor	UHRF1 binding	CSN deneddyl inh	MBD2 DNA inh
CC(C)C[C@H]1COc2cc(Br)ccc2S(=O)(=O)N1Cc1cccc(Cl)c1	1	1	.	-5	.	-5
COc1ccccc1CNC(=O)c1ccc(-c2ccccc2)cc1	-3	-1	10	26*	3	4
N=C1N(C(=O)OCc2ccccc2)/C(=C\C2=CCCCC2)C(Cc2ccccc2)N1Cc1ccccc1 (stereo unspecified)	3	0	.	-4	.	3
N/C(=N\OC(=O)c1cc([N+](=O)[O-])ccc1Cl)c1ccccn1	0	-1	2	46*	1	-6
CCCN1CCCc2cc(CN)ccc21	-1	35*	-3	12	-1	3
O=[N+]([O-])c1cc(Br)cc(/C=N/n2cnnc2)c1O	6	1	2	40*	2	-12
Cc1ccc(Nc2nc(N)c3ccccc3n2)cc1Cl	14	0	-5	38*	4	-2
COc1cc(/C=C2/C(=N)N3C=CSC3=NC2=O)ccc1OCCCOc1ccccc1C	1	0	-1	2	1	-4
CN(C)CCNC(=O)/C(=N\O)c1ccccn1	2	4	1	27*	1	9
O=S1(=O)c2ccc(N3CCC[C@@H]3CO)cc2O[C@@H]2CCN1C2	3	0	.	10	.	4
Nc1[nH]c(C(=O)c2ccccc2)c(-c2cccc3ccccc23)c1C(=O)c1c(-c2ccccc2)[nH]c2ccccc12	.	-4	.	2	.	2
C[C@H]1[C@H](NC(=O)C(=NOC(C)(C)C(=O)O)c2csc(N)n2)C(=O)N1S(=O)(=O)O	2	-2	-4	25*	1	2
O=C(O)c1cccc(-n2cccc2/C=N/O)c1	0	9	-12	16	30	4
CCOc1ccc(CC(=O)N2N=C(C)CC2(O)C(F)(F)F)cc1 (stereo unspecified)	-4	-2	-13	29*	-3	3
Cc1onc(-c2c(Cl)cccc2Cl)c1C(=O)OCC(=O)c1ccccc1	-2	2	1	52*	0	4
COc1cccc2c1C(=O)c1c(O)c3c(c(O)c1C2=O)C[C@@](O)(C(=O)CO)C[C@@H]3OC1CC(N)C(O)C(C)O1 (stereo partly specified)	10	4	-17	95*	-73	112*
COC(=O)[C@H](CC1(c2cn(S(=O)(=O)CC[Si](C)(C)C)c3ccccc23)C(=O)Nc2ccccc21)NC(=O)OC(C)(C)C (stereo partly specified)	.	-8	.	4	.	0
CC1=C(C(=O)N(C)C)CC(CC(=O)NCCCN(C)C)C(=O)N1CCCN1CCCC1=O (stereo unspecified)	5	-2	.	24*	-2	3
CCCCNC(=O)C1CCCN1C(=O)Nc1cc(C)cc(C)c1 (stereo unspecified)	4	1	.	-2	.	-1
COc1ccc(-c2nc3cc(NC(=O)Cc4ccc(OC)c(OC)c4)ccc3o2)cc1	9	1	15	0	43*	5
COc1ccc(Cc2nnc(NS(=O)(=O)c3ccc(NC(C)=O)cc3)s2)cc1	14	0	2	0	0	-1
CCC(C)NC(=O)c1cc(OC)c(OC)c(OC)c1 (stereo unspecified)	.	.	4	.	-2	.
Cc1ccccc1N(C(=O)c1snc(C(N)=O)c1N)C(C(=O)NC1CCCCC1)c1ccc(O)cc1 (stereo unspecified)	11	-1	10	50*	-1	-6
